A short description of data set [1]: folding enthalpy; higher = less favourable; fluorescence melt of hairpins on a sequencing array, two-state fit. The note with it: sodium 0.088 M. The essentials: (§1)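 Cy3 signals were normalised both to pre-quench Cy3 and to control constructs. They came from library hairpins carrying annealed Cy3 and quencher oligos on a sequenced MiSeq flow cell, imaged in 50 mM Na-HEPES pH 8.0, 25 mM NaCl, in 2.5 °C steps up to 60 °C. Bootstrapped two-state fits gave melting temperature and folding enthalpy, and four replicates were combined by inverse variance. Fitted temperatures were then raised by 9.35 °C to match UV melts.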

The nature of data set [2]: melting temperature; fluorescence melt of hairpins on a sequencing array, two-state fit, raised by 9.35 °C to match UV melts. To be noted: sodium 0.088 M. Put shortly: as §1

GTTGTCGGAAACGGTAAC (((..((....))..))): in data set [1], the folding enthalpy is -21.9 kcal/mol. In data set [2], the Tm was 33.1 °C.
For GTTGTGAAAACAAC (((((....))))) the same measures were -29.6 kcal/mol and 50.5 °C.
For GTTGTGCGAAAGCAAAC (((.(((....)))))) the same measures were -16.5 kcal/mol and 46.8 °C.
For GTTGTGCGAAAGCAGAAC (((.(((....))).))) the same measures were -30.9 kcal/mol and 54.1 °C.
On to GTTGTGGGAAACTACAAC (((((.(....).))))), for which, in data set [1], the folding enthalpy was -36.1 kcal/mol. Moreover, the Tm in data set [2] came to 46.3 °C.
On to GTTGTTCGAAAGAAAAAC (((.(((....))).))), for which, in data set [1], the folding enthalpy is -29.1 kcal/mol. Further, in data set [2], the Tm is 34.9 °C.
The corresponding values for GTTGTTGGAAACAACGAC ((.((((....)))).)) are -18.6 kcal/mol and 55.9 °C.
The corresponding values for GTTTAACCGAAAGGTAAC (((..(((....)))))) are -10.4 kcal/mol and 29.7 °C.
The corresponding values for GTTTAAGGAAACTTAAGC (.(((((....))))).) are -13.9 kcal/mol and 32.4 °C.
Consider GTTTAAGGAAACTTGAAC (((.(((....))).))), for which the folding enthalpy in data set [1] was -18.5 kcal/mol. Further, in data set [2], the Tm stood at 35 °C.
The corresponding values for GTTTACCGAAAGGTCAAC (((.(((....))).))) are -24.8 kcal/mol and 39.1 °C.
For GTTTACGGAAACGTAAAC (((((((....))))))) the same measures were -41.1 kcal/mol and 57.5 °C.
The corresponding values for GTTTACGGAAACGTAGAC ((.((((....)))).)) are -24.7 kcal/mol and 40.3 °C.
In the case of GTTTAGCGAAAGCTAAC (((.(((....)))))), the folding enthalpy in data set [1] is -11.7 kcal/mol. Also, the Tm in data set [2] is 44.1 °C.
For GTTTAGCGAAAGCTTAAC (((.(((....))).))) the same measures were -22.1 kcal/mol and 44.1 °C.
The corresponding values for GTTTAGGAAACTAAAC ((((((....)))))) are -30.6 kcal/mol and 44.7 °C.
On to GTTTAGGGAAACCTGAAC (((.(((....))).))), for which, in data set [1], the folding enthalpy was -34.8 kcal/mol. In addition, the Tm in data set [2] was 38.5 °C.
For the sequence GTTTAGGGAAACTTGAAC (((.(.(....).).))), the folding enthalpy in data set [1] is -13 kcal/mol. In addition, the Tm in data set [2] worked out at 34.1 °C.
The corresponding values for GTTTAGTCGAAAGACAAC (((..(((....)))))) are -10.8 kcal/mol and 27.4 °C.
With GTTTATGCGAAAGCAAAC (((..(((....)))))), the folding enthalpy in data set [1] was -8.45 kcal/mol. The Tm in data set [2] worked out at 28.1 °C.
The corresponding values for GTTTCAGAAATGAAAC ((((((....)))))) are -27.3 kcal/mol and 47.2 °C.
For GTTTCAGGAAACTGAAAC (((((((....))))))) the same measures were -45 kcal/mol and 55.3 °C.
For GTTTCAGGAAACTGAAGC (.(((((....))))).) the same measures were -22.2 kcal/mol and 38.9 °C.
Consider GTTTCAGGAAACTGAGAC ((.((((....)))).)), for which the folding enthalpy in data set [1] is -24.9 kcal/mol. Besides, the Tm in data set [2] was found to be 37.3 °C.
GTTTCCCCGAAAGGGAAC (((..(((....)))))): in data set [1], the folding enthalpy was -13.7 kcal/mol. Moreover, the Tm in data set [2] turned out to be 38.5 °C.
The corresponding values for GTTTCCCGAAAGGGGAAC (((.(((....))).))) are -36.2 kcal/mol and 56.1 °C.
For GTTTCCGAAAGGAATAAC ((((((....)))..))) the same measures were -12 kcal/mol and 30.2 °C.
The corresponding values for GTTTCCGAAAGGAGCAAC ((((((....)))..))) are -11.8 kcal/mol and 26.8 °C.
Turning to GTTTCCGAAAGGATAAAC ((((((....)))..))), the folding enthalpy in data set [1] is -15.8 kcal/mol. Also, the Tm in data set [2] stood at 29.7 °C.
The corresponding values for GTTTCCGAAAGGATCAAC ((((((....)))..))) are -11.2 kcal/mol and 22.4 °C.
Consider GTTTCCGAAAGGATGAAC ((((((....)))..))), for which, in data set [1], the folding enthalpy is -8.12 kcal/mol. Also, the Tm in data set [2] was 25.8 °C.
For GTTTCCGGAAACGGAGAC ((.((((....)))).)) the same measures were -20.2 kcal/mol and 47.6 °C.
The corresponding values for GTTTCCGGAAACGGGAAC (((.(((....))).))) are -28.2 kcal/mol and 54 °C.
For the sequence GTTTCGAAAGAAAC (((((....))))), the folding enthalpy in data set [1] was -29.1 kcal/mol. In addition, the Tm in data set [2] is 53.6 °C.
For the sequence GTTTCTCGAAAGAGCAAC (((.(((....))).))), the folding enthalpy in data set [1] was -23.6 kcal/mol. The Tm in data set [2] amounted to 36.4 °C.
The corresponding values for GTTTCTGAAAAGAAAC ((((((....)))))) are -37 kcal/mol and 50.2 °C.
For GTTTGAGCGAAAGCTAAC (((..(((....)))))) the same measures were -10.5 kcal/mol and 31.1 °C.

For the origin of these results see the array DNA melting data of Ke et al. (doi:10.1101/2024.01.08.574731).
